Assays:
Format in all cases: functional
HL-60(TB) = assay: Cytotoxicity against human HL-60(TB) cells
In short: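 Tested within the NCI 60-cell-line screen, with GI50 as the read-out. Values are the average of two independent experiments. The lowest concentration tested was 10 nM.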

K562 = assay: Cytotoxicity against human K562 cells
In short: (§1)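 Tested in a 60-cell-line human tumor panel screen; the read-out is growth inhibition, reported as GI50 for each cell line.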

MOLT-4 = assay: Cytotoxicity against human MOLT4 cells; in short: as §1
A549 = assay: Cytotoxicity against human A549 cells; in short: as §1
[1] = Cytotoxicity against human EKVX cells; in short: as §1
NCI-H226 = assay: Cytotoxicity against human NCI-H226 cells; in short: as §1
NCI-H23 = assay: Cytotoxicity against human NCI-H23 cells; in short: as §1
HCC 2998 = assay: Cytotoxicity against human HCC2998 cells; in short: as §1
HCT-116 = assay: Cytotoxicity against human HCT116 cells; in short: as §1
[2] = Cytotoxicity against human HCT15 cells; in short: as §1
HT-29 = assay: Cytotoxicity against human HT-29 cells; in short: as §1
KM12 = assay: Cytotoxicity against human KM12 cells; in short: as §1
SF-268 = assay: Cytotoxicity against human SF268 cells; in short: as §1
SF-295 = assay: Cytotoxicity against human SF295 cells; in short: as §1
SF-539 = assay: Cytotoxicity against human SF539 cells; in short: as §1
SNB-75 = assay: Cytotoxicity against human SNB75 cells
In short: (§2)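 Cell line run as part of the 60-cell-line screening panel; growth inhibition was reported as a GI50 for each line.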

U-251 = assay: Cytotoxicity against human U251 cells; in short: as §2
LOX IMVI = assay: Cytotoxicity against human LOXIMVI cells; in short: as §1
M14 = assay: Cytotoxicity against human M14 cells; in short: as §1
MDA-MB-435 = assay: Cytotoxicity against human MDA-MB-435 cells; in short: as §1
NCI-H460 = assay: Cytotoxicity against human NCI-H460 cells; in short: as §1
SK-MEL-2 = assay: Cytotoxicity against human SK-MEL-2 cells; in short: as §1
[3] = Cytotoxicity against human UACC257 cells; in short: as §2
IGROV-1 = assay: Cytotoxicity against human IGROV1 cells; in short: as §1
[4] = Cytotoxicity against human OVCAR3 cells; in short: as §1
[5] = Cytotoxicity against human OVCAR4 cells; in short: as §1
[6] = Cytotoxicity against human OVCAR5 cells; in short: as §1
[7] = Cytotoxicity against human OVCAR8 cells; in short: as §1
[8] = Cytotoxicity against human NCI-ADR-RES cells; in short: as §1
SK-OV-3 = assay: Cytotoxicity against human SKOV3 cells; in short: as §1
786-0 = assay: Cytotoxicity against human 786-0 cells; in short: as §1
A498 = assay: Cytotoxicity against human A498 cells; in short: as §1
ACHN = assay: Cytotoxicity against human ACHN cells; in short: as §1
CAKI-1 = assay: Cytotoxicity against human Caki1 cells; in short: as §1
RXF 393 = assay: Cytotoxicity against human RXF393 cells; in short: as §1
SN12C = assay: Cytotoxicity against human SN12C cells; in short: as §1
TK-10 = assay: Cytotoxicity against human TK10 cells; in short: as §2
[9] = Cytotoxicity against human UO31 cells; in short: as §2
DU-145 = assay: Cytotoxicity against human DU145 cells; in short: as §1
MCF7 = assay: Cytotoxicity against human MCF7 cells; in short: as §1
MDA-MB-231 = assay: Cytotoxicity against human MDA-MB-231 cells; in short: as §1
BT-549 = assay: Cytotoxicity against human BT549 cells; in short: as §1
T47D = assay: Cytotoxicity against human T47D cells; in short: as §2
[10] = read-out: pLC50 (the source's name) (converted)

CC1(C)[C@H](O)CC[C@@]2(C)Oc3c(O)cc(/C=C/c4cc(O)c5cc[nH]c5c4)cc3C[C@H]12
GI50 (HL-60(TB)): 0.0437 µM
CC50 (HL-60(TB); [10]): > 100 µM
TGI (HL-60(TB); read-out: pTGI (converted)): 4.79 µM
GI50 (K562): 0.263 µM
CC50 (K562; [10]): > 100 µM
TGI (K562; read-out: pTGI (converted)): 47.9 µM
GI50 (MOLT-4): 0.0437 µM
CC50 (MOLT-4; [10]): > 100 µM
TGI (MOLT-4; read-out: pTGI (converted)): 0.617 µM
GI50 (A549): 1 µM
CC50 (A549; [10]): 55 µM
TGI (A549; read-out: pTGI (converted)): 8.32 µM
GI50 [1]: 0.794 µM
CC50 [1, 10]: > 100 µM
TGI ([1]; read-out: pTGI (converted)): 16.2 µM
GI50 (NCI-H226): 19.5 µM
CC50 (NCI-H226; [10]): > 100 µM
TGI (NCI-H226; read-out: pTGI (converted)): 75.9 µM
GI50 (NCI-H23): 1.32 µM
CC50 (NCI-H23; [10]): 41.7 µM
TGI (NCI-H23; read-out: pTGI (converted)): 7.59 µM
GI50 (HCC 2998): 3.16 µM
CC50 (HCC 2998; [10]): 39.8 µM
TGI (HCC 2998; read-out: pTGI (converted)): 14.1 µM
GI50 (HCT-116): 0.617 µM
CC50 (HCT-116; [10]): 8.13 µM
TGI (HCT-116; read-out: pTGI (converted)): 2.45 µM
GI50 ([2]; HCT-15): 0.832 µM
CC50 ([2]; HCT-15, read-out: pLC50 (the source's name) (converted)): > 100 µM
TGI ([2]; HCT-15, read-out: pTGI (converted)): 38 µM
GI50 (HT-29): 1.17 µM
CC50 (HT-29; [10]): 45.7 µM
TGI (HT-29; read-out: pTGI (converted)): 4.17 µM
GI50 (KM12): 0.447 µM
CC50 (KM12; [10]): 7.76 µM
TGI (KM12; read-out: pTGI (converted)): 1.95 µM
GI50 (SF-268): 0.589 µM
CC50 (SF-268; [10]): 79.4 µM
TGI (SF-268; read-out: pTGI (converted)): 26.3 µM
GI50 (SF-295; read-out: GI50): 0.089 µM
GI50 (SF-295; read-out: pGI50 (converted)): 0.0891 µM
CC50 (SF-295; [10]): 3.16 µM
TGI (SF-295; read-out: pTGI (converted)): 0.427 µM
GI50 (SF-539): 0.0204 µM
CC50 (SF-539; [10]): 6.17 µM
TGI (SF-539; read-out: pTGI (converted)): 0.724 µM
GI50 (SNB-75): 0.01 µM
CC50 (SNB-75; [10]): 56.2 µM
TGI (SNB-75; read-out: pTGI (converted)): 0.851 µM
GI50 (U-251): 0.0891 µM
CC50 (U-251; [10]): > 100 µM
TGI (U-251; read-out: pTGI (converted)): 20 µM
GI50 (LOX IMVI): 0.178 µM
CC50 (LOX IMVI; [10]): 5.62 µM
TGI (LOX IMVI; read-out: pTGI (converted)): 1.58 µM
GI50 (M14): 0.138 µM
CC50 (M14; [10]): 8.32 µM
TGI (M14; read-out: pTGI (converted)): 0.646 µM
GI50 (MDA-MB-435): 0.661 µM
CC50 (MDA-MB-435; [10]): 51.3 µM
TGI (MDA-MB-435; read-out: pTGI (converted)): 9.55 µM
GI50 (NCI-H460): 0.55 µM
CC50 (NCI-H460; [10]): 6.31 µM
TGI (NCI-H460; read-out: pTGI (converted)): 2.14 µM
GI50 (SK-MEL-2): 0.759 µM
CC50 (SK-MEL-2; [10]): 97.7 µM
TGI (SK-MEL-2; read-out: pTGI (converted)): 21.4 µM
GI50 ([3]; UACC-257): 3.8 µM
CC50 ([3]; UACC-257, read-out: pLC50 (the source's name) (converted)): 66.1 µM
TGI ([3]; UACC-257, read-out: pTGI (converted)): 16.2 µM
GI50 (IGROV-1): 2.51 µM
CC50 (IGROV-1; [10]): 97.7 µM
TGI (IGROV-1; read-out: pTGI (converted)): 22.9 µM
GI50 ([4]; OVCAR-3): 3.47 µM
CC50 ([4]; OVCAR-3, read-out: pLC50 (the source's name) (converted)): 66.1 µM
TGI ([4]; OVCAR-3, read-out: pTGI (converted)): 21.4 µM
GI50 ([5]; OVCAR-4): 5.01 µM
CC50 ([5]; OVCAR-4, read-out: pLC50 (the source's name) (converted)): 91.2 µM
TGI ([5]; OVCAR-4, read-out: pTGI (converted)): 42.7 µM
GI50 ([6]; OVCAR-5): 17.8 µM
CC50 ([6]; OVCAR-5, read-out: pLC50 (the source's name) (converted)): 97.7 µM
TGI ([6]; OVCAR-5, read-out: pTGI (converted)): 53.7 µM
GI50 ([7]; OVCAR-8): 4.79 µM
CC50 ([7]; OVCAR-8, read-out: pLC50 (the source's name) (converted)): > 100 µM
TGI ([7]; OVCAR-8, read-out: pTGI (converted)): 42.7 µM
GI50 [8]: 3.24 µM
CC50 [8, 10]: > 100 µM
TGI ([8]; read-out: pTGI (converted)): 31.6 µM
GI50 (SK-OV-3): 1.95 µM
LC50 (SK-OV-3): > 100 µM
TGI (SK-OV-3; read-out: pTGI (converted)): 18.6 µM
GI50 (786-0): 0.0457 µM
LC50 (concentration killing 50% of cells) (786-0): 12.9 µM
TGI (786-0; read-out: pTGI (converted)): 1.17 µM
GI50 (A498): 0.427 µM
CC50 (A498; [10]): 46.8 µM
TGI (A498; read-out: pTGI (converted)): 11.7 µM
GI50 (ACHN): 2.14 µM
LC50 (concentration killing 50% of cells) (ACHN): > 100 µM
TGI (ACHN; read-out: pTGI (converted)): 30.9 µM
GI50 (CAKI-1): 0.12 µM
LC50 (CAKI-1): 15.1 µM
TGI (CAKI-1; read-out: pTGI (converted)): 0.676 µM
GI50 (RXF 393): 0.01 µM
LC50 (RXF 393): 0.389 µM
TGI (RXF 393; read-out: pTGI (converted)): 0.0246 µM
GI50 (SN12C): 10.2 µM
LC50 (SN12C): > 100 µM
TGI (SN12C; read-out: pTGI (converted)): 63.1 µM
GI50 (TK-10): 3.55 µM
LC50 (TK-10): > 100 µM
TGI (TK-10; read-out: pTGI (converted)): 34.7 µM
GI50 ([9]; UO-31): 0.209 µM
LC50 ([9]; UO-31): > 100 µM
TGI ([9]; UO-31, read-out: pTGI (converted)): 2 µM
GI50 (DU-145): 0.912 µM
LC50 (50% lethal concentration) (DU-145): 33.1 µM
TGI (DU-145; read-out: pTGI (converted)): 6.46 µM
GI50 (MCF7): 1.35 µM
LC50 (MCF7): > 100 µM
TGI (MCF7; read-out: pTGI (converted)): 16.2 µM
GI50 (MDA-MB-231): 1.7 µM
LC50 (MDA-MB-231): > 100 µM
TGI (MDA-MB-231; read-out: pTGI (converted)): 32.4 µM
GI50 (BT-549): 0.0214 µM
CC50 (BT-549; [10]): 57.5 µM
TGI (BT-549; read-out: pTGI (converted)): 5.37 µM
GI50 (T47D): 7.59 µM
CC50 (T47D; [10]): 83.2 µM
TGI (T47D; read-out: pTGI (converted)): 27.5 µM
